Series [1] has as its target Dipeptidyl peptidase 4 (Homo sapiens, UniProt P27487). As to the kind of experiment: Inhibitory concentration against Dipeptidylpeptidase IV.
Series [2] addresses Dipeptidyl peptidase 2 (Homo sapiens, UniProt Q9UHL4). As to the kind of experiment: Inhibitory concentration against quiescent cell proline peptidase.
The nature of series [3]: Clearance in rat. Type of series: ADME, organism-based. Conditions: in vivo. In outline:
(§1)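 Male Sprague-Dawley rats given compound intravenously at 1 mg/kg and orally at 2 mg/kg; plasma drug concentrations measured by LC/MS/MS.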

Series [4] is described as follows: Bioavailability in rat. Type of series: ADME, organism-based. The note with it: in vivo. The gist of the method: as §1

What is called IC50 is the point on the concentration scale where inhibition reaches its midpoint. High values mean lower potency, low ones higher potency. The term clearance denotes a measure of how efficiently the substance is removed, as volume per time. A higher clearance goes with efficient removal. The term bioavailability denotes dose-corrected exposure relative to a reference, in per cent.

Each structure is given as a SMILES string.

Chain of Dipeptidyl peptidase 4 (P27487 whole entry): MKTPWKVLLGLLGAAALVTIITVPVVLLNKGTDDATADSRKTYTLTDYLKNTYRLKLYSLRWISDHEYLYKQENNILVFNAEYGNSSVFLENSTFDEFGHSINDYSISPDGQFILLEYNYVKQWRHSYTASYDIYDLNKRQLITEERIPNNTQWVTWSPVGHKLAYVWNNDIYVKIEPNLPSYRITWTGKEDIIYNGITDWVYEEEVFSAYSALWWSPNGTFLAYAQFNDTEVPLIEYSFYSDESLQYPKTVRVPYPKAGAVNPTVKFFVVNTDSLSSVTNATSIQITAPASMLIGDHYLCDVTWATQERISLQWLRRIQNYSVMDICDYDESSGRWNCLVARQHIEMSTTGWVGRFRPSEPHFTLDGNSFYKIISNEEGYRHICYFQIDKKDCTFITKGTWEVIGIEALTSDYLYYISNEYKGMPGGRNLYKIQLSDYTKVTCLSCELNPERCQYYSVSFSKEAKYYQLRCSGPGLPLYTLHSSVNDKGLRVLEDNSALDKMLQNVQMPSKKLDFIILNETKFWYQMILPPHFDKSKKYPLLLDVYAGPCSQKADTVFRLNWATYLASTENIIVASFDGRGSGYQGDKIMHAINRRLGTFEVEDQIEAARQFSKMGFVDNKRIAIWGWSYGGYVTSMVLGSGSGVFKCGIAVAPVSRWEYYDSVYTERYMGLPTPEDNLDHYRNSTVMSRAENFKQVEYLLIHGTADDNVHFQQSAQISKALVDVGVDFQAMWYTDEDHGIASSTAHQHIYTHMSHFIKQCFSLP

For the compound `N[C@@H](CC(=O)N1CCNC[C@H]1Cc1cscn1)Cc1ccccc1F`, the IC50 was 0.143 µM in series [1] and greater than 100 µM in series [2]. For `NC(=O)CN1CCN(C(=O)C[C@H](N)Cc2ccccc2F)[C@H](Cc2ccccc2)C1` the same measures were 0.114 µM and 66 µM. Consider `CS(=O)(=O)Nc1cccc(NC(=O)CN2CCN(C(=O)C[C@H](N)Cc3ccc(F)c(F)c3)[C@@H](Cc3ccccc3)C2)c1`, for which the IC50 in series [1] stood at 1.1 µM; in series [2], 0.28 µM. Regarding `N[C@@H](CC(=O)N1CCOC[C@H]1Cc1ccccc1)Cc1ccccc1F`, the concentration for half-maximal inhibition (IC50) was 0.108 µM in series [1] and greater than 100 µM in series [2].

In turn, `CS(=O)(=O)Nc1cccc(NC(=O)CN2CCN(C(=O)C[C@H](N)Cc3ccccc3)C(Cc3ccccc3)C2)c1` (some centres undefined) registered a concentration for half-maximal inhibition (IC50) in series [2] of 7.7 µM. In the case of `N[C@@H](CC(=O)N1CCCC[C@H]1Cc1ccccc1)Cc1ccccc1F`, the IC50 in series [1] is 1.04 µM; in series [2], greater than 100 µM. On to `CS(=O)(=O)Nc1cccc(NC(=O)CN2CCN(C(=O)C[C@@H](N)Cc3ccccc3)C(Cc3ccccc3)C2)c1` (some centres undefined), for which the IC50 in series [2] worked out at 19 µM. `CS(=O)(=O)Nc1cccc(NC(=O)CN2CCN(C(=O)C[C@@H](N)Cc3ccc(F)c(F)c3)C(Cc3ccccc3)C2)c1` (some centres undefined): the results for the concentration for half-maximal inhibition (IC50) in series [1] and in series [2] were 36 µM and 15 µM, respectively.

As for `CC(C)[C@@H]1CNCCN1C(=O)C[C@H](N)Cc1ccccc1F`, the 50% inhibitory concentration (IC50) in series [1] was found to be 0.922 µM; in series [2], 50 µM. On to `N[C@@H](CC(=O)N1CCNC[C@H]1Cc1ccc(F)cc1)Cc1ccccc1F`, for which the values for the half-maximal inhibitory concentration (IC50) in series [1] and in series [2] were 0.166 µM and greater than 100 µM, respectively.

In the case of `CS(=O)(=O)Nc1cccc(NC(=O)CN2CCN(C(=O)C[C@H](N)Cc3ccc(F)c(F)c3)[C@H](Cc3ccccc3)C2)c1`, the half-inhibitory concentration (IC50) in series [1] was found to be 0.03 µM; in series [2], 0.64 µM. As for `CN1CCN(C(=O)C[C@H](N)Cc2ccccc2F)[C@H](Cc2ccccc2)C1`, the IC50 in series [1] is 0.225 µM; in series [2], greater than 100 µM. For `C[C@@H]1CNCCN1C(=O)C[C@H](N)Cc1ccccc1F` the same measures were 1.6 µM and greater than 100 µM. On to `N[C@@H](CC(=O)N1CCNCC1)Cc1ccccc1F`, for which the concentration for half-maximal inhibition (IC50) in series [1] was 3.7 µM; in series [2], greater than 100 µM. Turning to `CS(=O)(=O)Nc1cccc(NC(=O)CN2CCN(C(=O)C[C@H](N)Cc3ccccc3F)[C@H](Cc3ccccc3)C2)c1`, the clearance in series [3] came to 7.8 L/h/kg. In series [4], this compound registered a bioavailability of less than 1%. On to `CS(=O)(=O)Nc1cccc(NC(=O)CN2CCN(C(=O)C[C@H](N)Cc3ccc(F)c(F)c3)C(Cc3ccccc3)C2)c1` (some centres undefined), for which the figures for the IC50 in series [1] and in series [2] were 0.044 µM and 0.45 µM, respectively. For `N[C@@H](CC(=O)N1CCNC[C@H]1Cc1ccccc1)Cc1ccccc1F` the same measures were 0.139 µM and greater than 100 µM. As for `N[C@@H](CC(=O)N1CCNC[C@H]1c1ccc(F)cc1)Cc1ccccc1F`, the 50% inhibitory concentration (IC50) in series [1] came to 0.61 µM; in series [2], 23 µM. As to `N[C@@H](CC(=O)N1CCNC[C@H]1Cc1ccccc1)Cc1cc(F)ccc1F`, the 50% inhibitory concentration (IC50) in series [2] stood at 65 µM. `N[C@@H](CC(=O)N1CCN(Cc2ccccc2)C[C@H]1Cc1ccccc1)Cc1ccccc1F`: the IC50 in series [1] is 0.405 µM; in series [2], 15 µM.

For the compound `N[C@@H](CC(=O)N1CCNC[C@H]1Cc1cccnc1)Cc1ccccc1F`, the results for the 50% inhibitory concentration (IC50) in series [1] and in series [2] were 0.155 µM and greater than 100 µM, respectively.
